Compound activity from PubChem.
Shown are actives, neighbours in structure and some others; about 1.4% of the full set was active somewhere.
FN deposition inh – fibronectin deposition inhibition. AH1F fibroblasts, Alexa488-fibronectin deposition fluorescence, overnight. inhibition, % at 12.6 µM. 350,000 tested, 0.086% active. AID 743247;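 active = mean inhibition across replicates of 30% or more, regardless of how many single replicates reach that level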
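Material – AH1F fibroblast monolayer, labelled fibronectin deposition · Reagent – labelled fibronectin 24 nM · Timing – 1 h adhesion, overnight exposure · Measured by – fluorescence at 485 nm excitation, 525 nm emission · Read-out – inhibition of fibronectin deposition signal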
PDI turbidity – PDI (human) enzyme inhibition | P07237 | PDI insulin aggregation turbidity, A650, 90 min | inhibition, % at 10 µM | 350,000 tested, 0.052% active;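 active = mean inhibition across replicates of 30% or more, whatever share of single replicates reach that level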
Target sequence (P07237 whole entry, looked up): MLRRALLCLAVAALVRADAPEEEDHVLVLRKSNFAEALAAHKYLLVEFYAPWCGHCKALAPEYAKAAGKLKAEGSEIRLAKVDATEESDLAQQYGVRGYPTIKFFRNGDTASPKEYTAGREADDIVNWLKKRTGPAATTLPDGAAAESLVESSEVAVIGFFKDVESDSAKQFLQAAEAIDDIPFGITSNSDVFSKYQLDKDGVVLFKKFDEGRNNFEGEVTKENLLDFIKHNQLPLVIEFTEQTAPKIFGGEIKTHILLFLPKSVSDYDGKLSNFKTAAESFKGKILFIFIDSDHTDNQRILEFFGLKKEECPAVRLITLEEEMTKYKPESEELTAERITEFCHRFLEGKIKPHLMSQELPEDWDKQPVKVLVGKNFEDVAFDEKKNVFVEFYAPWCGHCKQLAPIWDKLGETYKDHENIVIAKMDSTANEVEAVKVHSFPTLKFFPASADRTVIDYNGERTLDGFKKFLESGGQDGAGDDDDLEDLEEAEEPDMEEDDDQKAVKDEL
INS-1E GSIS act – GLuc luminescence reporter in INS-1E cells, primary screen for activators of glucose-dependent secretion of insulin; INS-1E GLuc reporter insulin secretion, 2-3 h; activation, % at 16.6 µM; 370,000 tested, 0.61% active; AID 743287;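 active = lowest replicate activation of at least 40%, so every replicate reaches that level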
ERp5 inh – blocks human ERp5 reductase activity on insulin; Q15084; 350,000 tested, 0.05% active; ERp5 insulin aggregation, absorbance 650 nm, 90 min; inhibition, % at 9.99 µM;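 active = mean replicate inhibition above about 25%, with every replicate also reaching it, limit read from the data, passing the limit was not always enough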
HIV Env fusion – inhibitors of HIV Env-mediated cell fusion | HeLa-JRFL Env/CEM21 cell fusion, luciferase | inhibition, % at 12.3 µM | 360,000 tested, 1.1% active;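 active = mean replicate inhibition score of at least 50 and every replicate individually at or above 50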
Each line names hits and unclear results; the compound was inactive in the other large screens; [ ] = remark or other dose.

CC(=O)c1c(C)[nH]c(C(=O)OCCCCN2C(=O)c3ccccc3C2=O)c1C	HIV Env fusion 97.8 (no result: INS-1E GSIS act, ERp5 inh)
COC(=O)C1=C(C)N(Cc2cccc(C(F)(F)F)c2)C(=NCC2CC2)NC1c1ccccc1 (stereo not given)	none (no result: PDI turbidity, INS-1E GSIS act)
CCc1ccc(NC(=O)c2nc(S(=O)(=O)Cc3ccccc3)ncc2Cl)cc1	FN deposition inh 50.8, HIV Env fusion inconclusive
C[C@H]1CN([C@@H](C)CO)C(=O)c2c(c3ccccc3n2C)-c2ccccc2CO[C@H]1CN(C)C(=O)Cc1ccccc1	HIV Env fusion 56.9[16.7 µM] (no result: PDI turbidity)
Cc1nc(Nc2nc(CSc3ccc(Cl)cc3)cc(=O)[nH]2)nc2ccccc12	none (no result: ERp5 inh)
O=S1(=O)N[C@H](Cc2ccccc2)COc2cccc(F)c21	HIV Env fusion 56.8 (no result: PDI turbidity)
O=C(c1ccccc1)N1CC(=O)N2[C@H](CO)[C@@H](c3ccc(C#CCC4CCCC4)cc3)[C@@H]2C1	none (no result: FN deposition inh, PDI turbidity, HIV Env fusion)
COc1ccccc1OCC(=O)N1CCCCCC1	none (no result: INS-1E GSIS act)
COc1ccccc1CC(=O)OC(C)C(=O)Nc1ccc(S(=O)(=O)N2CCCCC2)cc1 (stereo not given)	FN deposition inh 45.7
C[C@H]1CN([C@@H](C)CO)C(=O)c2cc(NS(=O)(=O)c3ccc(F)cc3)ccc2O[C@@H]1CN(C)C(=O)Nc1ccc(C(F)(F)F)cc1	none (no result: FN deposition inh, PDI turbidity)
COC(=O)C1=C(C)N(Cc2ccccc2C(F)(F)F)C(=NCc2ccc(OC)cc2)NC1c1ccccc1 (stereo not given)	none (no result: PDI turbidity)
O=C(C[C@@H]1CC[C@@H]2[C@H](COC[C@@H](O)CN2C(=O)Nc2ccc(Cl)c(Cl)c2)O1)NC1CCC1	none (no result: PDI turbidity)
Cc1ccc(C(=O)OCC(=O)NCc2ccco2)cc1	none (no result: INS-1E GSIS act, ERp5 inh)
COc1cccc(NC(=O)C2CCN(S(=O)(=O)c3ccc4c(c3)CC(C)N4C(C)=O)CC2)c1 (stereo not given)	none
C[C@@H]1CN([C@@H](C)CO)C(=O)c2c(c3ccccc3n2C)-c2ccccc2CO[C@H]1CN(C)Cc1cccc(C(F)(F)F)c1	HIV Env fusion 57.4[16.7 µM] (no result: PDI turbidity)
CCOC(=O)C1(Cc2ccccc2)CCCN(Cc2ccccn2)C1 (stereo not given)	FN deposition inh 31
C=CCC[C@H](Cc1ccc(F)cc1)C(=O)OC[C@@H](NC(=O)[C@@H](CC=C)CC(=O)N(CCO)Cc1ccccc1)C(C)(C)C	HIV Env fusion 71.5
O=C(C[C@@H]1C[C@H]2c3cc(NC(=O)c4cccnc4)ccc3O[C@H]2[C@H](CO)O1)NCc1ccccc1	none (no result: PDI turbidity)
CO[C@@H]1CN(C)C(=O)c2ccc(NC(=O)NC(C)C)cc2OC[C@@H](C)N(Cc2ccccc2)C[C@H]1C	none (no result: PDI turbidity, ERp5 inh, HIV Env fusion)
Cc1cccc(NC(=S)N/N=C/c2ccc([N+](=O)[O-])s2)c1	HIV Env fusion 105.1 (no result: INS-1E GSIS act, ERp5 inh)
Cc1nc2ccccn2c1C(=O)NNS(=O)(=O)c1ccc(C(C)(C)C)cc1	HIV Env fusion 72.1 (no result: ERp5 inh)
CCCCCCCCN1C(=O)[C@H](CC(=O)N2CCCCC2)C[C@@]2(C(=O)OCC)CCCC=C12	HIV Env fusion 89.2 (no result: PDI turbidity, INS-1E GSIS act)
COc1ccccc1CCn1cnc(-c2ccc(F)cc2)c1CC(C)C	INS-1E GSIS act 120.1 (no result: PDI turbidity)
CCCCc1c(C)c2ccc(OCC(C)=O)cc2oc1=O	none (no result: FN deposition inh, INS-1E GSIS act, ERp5 inh, HIV Env fusion)
C[C@@H]1CN([C@@H](C)CO)C(=O)c2cc(C#Cc3ccccn3)cnc2O[C@@H]1CN(C)Cc1ccccc1	none (no result: PDI turbidity, ERp5 inh)
CCOC(=O)Nc1ccc2c(c1)Sc1ccccc1N2C(=O)CCN1CCOCC1	INS-1E GSIS act 107.3 (no result: FN deposition inh, ERp5 inh, HIV Env fusion)
CN1CCN(c2ccc(NC(=O)c3ccc([N+](=O)[O-])o3)cc2Cl)CC1	none
N#C[C@@H]1[C@H](c2ccccc2C2=CCCC2)[C@H](CO)N1C(=O)NC1CCCCC1	none (no result: PDI turbidity, HIV Env fusion)
C=CCn1c(=NC(=O)c2cc(Cl)sc2Cl)sc2cc(S(N)(=O)=O)ccc21	INS-1E GSIS act 43.7 (no result: ERp5 inh)
O=C(NCc1cccc(F)c1)[C@@H]1[C@@H](CO)[C@@H]2Cn3c(ccc(-c4cccnc4)c3=O)[C@H]1N2CC1CC1	HIV Env fusion 67[16.7 µM] (no result: FN deposition inh, PDI turbidity)
O=C1[C@H]2[C@@H](c3ccc(F)cc3)N3C(=O)N(c4ccc(Br)cc4)C(=O)[C@@]3(Cc3ccc(Cl)cc3)[C@H]2C(=O)N1C1CCCCC1	HIV Env fusion 72.0
O=C(C#Cc1ccccc1)Nc1ccccc1F	none
COc1ccc(CNC(=O)C[C@H]2C=C[C@@H](NC(=O)CN(C)C)[C@H](CO)O2)cc1	none (no result: FN deposition inh, PDI turbidity)
CNC[C@@H]1OCCCC[C@H](C)Oc2ccc(NC(=O)Nc3ccc(C(F)(F)F)cc3)cc2C(=O)N([C@H](C)CO)C[C@H]1C	none (no result: FN deposition inh, PDI turbidity, ERp5 inh)
CCc1cccc(NC(=O)C2CCN(S(=O)(=O)c3ccc4c(c3)CC(C)N4C(C)=O)CC2)c1 (stereo not given)	HIV Env fusion 68.0
O=C1C=CC(=O)N1CCCCCCCCCCN1C(=O)C=CC1=O	FN deposition inh 44.1
CCCOP(=O)(c1ccccc1)c1ccccc1	none (no result: HIV Env fusion)
C=CCN=c1sc(C(=O)OC)cc(=O)n1CC=C	INS-1E GSIS act 50 (no result: ERp5 inh)
CCOc1ccc(N(C)S(=O)(=O)c2cc(-c3cc(C)no3)ccc2C(C)C)cc1	HIV Env fusion 78.6
Cc1cc(Cl)ccc1OCC(=O)N1CC(C)CC(C)C1 (stereo not given)	none (no result: INS-1E GSIS act, ERp5 inh)
COc1cccc(CNC(=O)C[C@H]2C=C[C@@H](NC(=O)C3CCOCC3)[C@@H](CO)O2)c1	none (no result: PDI turbidity)
CO[C@H]1CN(C)C(=O)c2cc(NC(=O)NC3CCCCC3)ccc2OC[C@@H](C)N(CCc2ccccc2)C[C@@H]1C	none (no result: PDI turbidity)
N#C[C@H]1[C@H](c2ccccc2)[C@@H](CO)N1C(=O)Cc1ccccc1	none (no result: PDI turbidity)
CCCCC#Cc1ccccc1COC[B-](F)(F)F	INS-1E GSIS act 73.0 (no result: PDI turbidity)
CCOc1ccc(C(C)=O)cc1COC(=O)c1ccccc1C(=O)N(C)Cc1ccccc1	HIV Env fusion 98.2
C[C@@H]1CN([C@@H](C)CO)C(=O)CCCn2cc(nn2)CO[C@@H]1CN(C)C(=O)Nc1cccc(C(F)(F)F)c1	none (no result: PDI turbidity, ERp5 inh, HIV Env fusion)
CC(C)NC(=O)Nc1ccc2c(c1)C(=O)N([C@@H](C)CO)C[C@@H](C)[C@H](CN(C)C)O2	none (no result: FN deposition inh, PDI turbidity)
O=[N+]([O-])c1ccc2c(c1)CO[C@@]21O[C@H](CCO)C[C@H](O)[C@H]1O	HIV Env fusion 60.1 (no result: PDI turbidity)
COc1cc(CN2CC3(CN(S(=O)(=O)c4cccc(F)c4)C3)c3c([nH]c4cc(OC)ccc34)[C@H]2CO)cc(OC)c1	none (no result: PDI turbidity, HIV Env fusion)
C[C@@H]1CN([C@H](C)CO)C(=O)Cc2cc(NC(=O)CCCN(C)C)ccc2O[C@H]1CN(C)Cc1ccc(Oc2ccccc2)cc1	none (no result: FN deposition inh, PDI turbidity)
CN(C)C(=O)c1cccc(-c2ccc([C@H]3[C@H]4CN(C(=O)C5CC5)CC(=O)N4[C@H]3CO)cc2)c1	none (no result: PDI turbidity, HIV Env fusion)
Cc1ccc(S(=O)(=O)N2CCN(S(=O)(=O)c3ccccc3)C2c2ccc(N(C)C)cc2)cc1 (stereo not given)	HIV Env fusion 53.1 (no result: INS-1E GSIS act, ERp5 inh)
O=C(N[C@H]1CC[C@@H](CCNC(=O)C2CCOCC2)O[C@H]1CO)c1ccncc1	none (no result: PDI turbidity)
COc1ccc(C2c3c(oc4ccccc4c3=O)C(=O)N2Cc2ccncc2)cc1OC (stereo not given)	none (no result: FN deposition inh, PDI turbidity, INS-1E GSIS act, ERp5 inh)
